Assay [1] addresses T1, Ubl carboxyl-terminal hydrolase 18 (Homo sapiens) (UniProt Q9UMW8).
T1 sequence (whole entry): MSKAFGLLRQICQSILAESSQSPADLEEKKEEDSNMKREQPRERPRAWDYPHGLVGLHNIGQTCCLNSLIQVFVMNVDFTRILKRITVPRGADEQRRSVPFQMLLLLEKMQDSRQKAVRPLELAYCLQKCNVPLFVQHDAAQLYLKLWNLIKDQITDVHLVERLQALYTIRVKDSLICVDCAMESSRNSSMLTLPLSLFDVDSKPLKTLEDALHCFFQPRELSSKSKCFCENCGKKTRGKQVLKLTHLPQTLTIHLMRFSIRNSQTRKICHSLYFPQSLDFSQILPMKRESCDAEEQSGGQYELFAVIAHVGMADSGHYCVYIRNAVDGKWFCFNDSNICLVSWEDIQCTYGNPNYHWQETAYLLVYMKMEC
As to the kind of experiment: Inhibition of USP18 (unknown origin) expressed in human A549 cells coexpressing ISG15-GFP assessed as reduction in free GFP at 1 to 5 uM after 24 hrs by immunoblot assay. Format: cell-based.

Assay [2] concerns the target T2, Ubiquitin carboxyl-terminal hydrolase isozyme L5 (Homo sapiens, UniProt Q9Y5K5).
T2 sequence (Q9Y5K5 whole entry): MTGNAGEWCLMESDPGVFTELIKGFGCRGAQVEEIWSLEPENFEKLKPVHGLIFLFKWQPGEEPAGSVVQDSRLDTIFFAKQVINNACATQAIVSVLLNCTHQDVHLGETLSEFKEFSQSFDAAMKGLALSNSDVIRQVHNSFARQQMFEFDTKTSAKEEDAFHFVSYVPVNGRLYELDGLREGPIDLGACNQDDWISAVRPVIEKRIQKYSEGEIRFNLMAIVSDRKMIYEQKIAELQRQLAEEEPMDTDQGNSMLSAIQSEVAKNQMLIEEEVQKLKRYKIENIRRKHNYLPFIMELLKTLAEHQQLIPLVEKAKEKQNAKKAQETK
Briefly: Inhibition of GST-tagged UCHL5 (unknown origin) using Ub-AMC as substrate preincubated for 30 mins before substrate addition measured after 60 mins by fluorescence assay. In a few lines:
(§1)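 Purified isopeptidase activity was measured with ubiquitin-AMC as fluorogenic substrate; IC50 was derived from inhibition.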

Assay [3] concerns A549. Briefly: Induction of cell death in human A549 cells assessed as stabilization of p53 at 1 to 5 uM after 24 hrs by immunoblot assay. Type of assay: functional, cell-based. In general terms: In western blotting, separated proteins are transferred to a membrane and probed.
The subject of assay [4] is U-87 MG. Briefly: Induction of necrosis in human U87MG cells at 0.6 to 10 uM after 24 hrs by trypan blue assay. Type of assay: functional, cell-based. The note with it: U-87MG ATCC. In outline:
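U87MG cells treated 24 h at the indicated concentrations. Death scored as percent trypan blue-positive cells. Caspase activity measured in parallel with a rhodamine 110 bis-(N-Z-DEVD amide) fluorogenic substrate and read in relative fluorescence units.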

Assay [5] addresses T3, Ubl carboxyl-terminal hydrolase 18 (Homo sapiens, UniProt Q9UMW8).
T3 sequence (Q9UMW8 whole entry): T1 sequence (whole entry)
Briefly: Inhibition of recombinant human USP18 (16 to 372 aa) expressed in Sf9 cells using ISG15-AMC as substrate preincubated for 30 mins before substrate addition measured after 60 mins by fluorescence assay.

Assay [6] deals with T4, Ubiquitin carboxyl-terminal hydrolase 2 (Homo sapiens, UniProt O75604).
T4 sequence (O75604 whole entry): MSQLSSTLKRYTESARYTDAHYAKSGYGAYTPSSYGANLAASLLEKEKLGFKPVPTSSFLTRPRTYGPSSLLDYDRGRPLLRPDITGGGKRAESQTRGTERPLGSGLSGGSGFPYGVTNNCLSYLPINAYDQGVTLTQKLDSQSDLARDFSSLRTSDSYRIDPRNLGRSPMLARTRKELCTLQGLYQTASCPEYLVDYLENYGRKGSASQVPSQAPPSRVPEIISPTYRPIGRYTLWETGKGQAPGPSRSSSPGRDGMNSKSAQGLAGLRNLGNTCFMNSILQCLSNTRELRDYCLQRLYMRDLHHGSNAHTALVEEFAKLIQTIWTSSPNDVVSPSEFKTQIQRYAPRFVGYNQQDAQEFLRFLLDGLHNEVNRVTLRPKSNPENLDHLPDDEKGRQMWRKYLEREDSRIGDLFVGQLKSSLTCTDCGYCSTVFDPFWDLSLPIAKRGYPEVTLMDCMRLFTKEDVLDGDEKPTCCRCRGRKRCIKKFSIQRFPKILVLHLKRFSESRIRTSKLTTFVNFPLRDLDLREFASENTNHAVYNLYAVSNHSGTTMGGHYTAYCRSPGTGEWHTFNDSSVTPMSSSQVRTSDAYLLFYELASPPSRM
Briefly: Inhibition of USP2 catalytic domain (unknown origin) expressed in bacteria using Ub-AMC as substrate preincubated for 30 mins before substrate addition measured after 60 mins by fluorescence assay. In a few lines: as §1

A short description of assay [7]: Cytotoxicity against human U87MG cells after 48 hrs by resazurin assay. Format: functional, cell-based, U-87MG ATCC. The note with it: U-87 MG. In outline: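 U87MG glioblastoma cells treated with compounds; viability read by resazurin 48 h after treatment. IC50 from triplicate experiments, reported as mean and s.d.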
The target in assay [8] is Ubiquitin carboxyl-terminal hydrolase isozyme L1 (Homo sapiens) (UniProt P09936). Briefly: Inhibition of GST-tagged recombinant full-length UCHL1 (unknown origin) expressed in bacteria using Ub-AMC as substrate preincubated for 30 mins before substrate addition measured after 60 mins by fluorescence assay. In a few lines:
as §1

Assay [9] has as its system A549. Briefly: Induction of cell death in human A549 cells assessed as accumulation of poly-ubiquitinated proteins at 1 to 5 uM after 24 hrs by immunoblot assay. Type of assay: functional, cell-based.
Assay [10] concerns the target T1, Ubl carboxyl-terminal hydrolase 18 (Homo sapiens). As to the kind of experiment: Inhibition of USP18 (unknown origin) expressed in human A549 cells coexpressing ISG15-GFP assessed as reduction in free GFP at 25 to 100 nM after 24 hrs by immunoblot assay.
Assay [11] has as its system A549. As to the kind of experiment: Induction of cell death in human A549 cells assessed as accumulation of poly-ubiquitinated proteins at 0.025 to 0.5 uM after 24 hrs by immunoblot assay. Format: functional, cell-based.
Assay [12] concerns A549. Briefly: Induction of cell death in human A549 cells assessed as stabilization of p53 at 0.025 to 0.5 uM after 24 hrs by immunoblot assay. Type of assay: functional, cell-based.
In assay [13] the test system is A549. Briefly: Induction of cell death in human A549 cells assessed as accumulation of Noxa at 0.025 to 0.1 uM after 24 hrs by immunoblot assay. Type of assay: functional, cell-based.
Assay [14] relates to T98G. As to the kind of experiment: Induction of apoptosis in human T98G cells assessed as caspase activation at 0.6 to 10 uM after 24 hrs by rhodamine-based fluorescence assay. Format: functional, cell-based. In outline:
(§2)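 U87MG or T98G cells exposed 24 h to the listed concentrations. Caspase activity was read as relative fluorescence units from the rhodamine 110 bis-(N-Z-L-aspartyl-L-glutamyl-L-valyl-aspartic acid amide) fluorogenic substrate.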

The test system of a further assay is U-87MG ATCC. As to the kind of experiment: Induction of cell death in human U87MG cells at 4.2 to 18.4 uM after 24 hrs by trypan blue assay in presence of zVAD-fmk. Type of assay: functional, cell-based.
For assay [15], the system named is U-87 MG. Briefly: Induction of apoptosis in human U87MG cells assessed as caspase activation at 0.6 to 10 uM after 24 hrs by rhodamine-based fluorescence assay. Type of assay: functional, cell-based. The note with it: U-87MG ATCC. In a few lines:
as §2

The subject of assay [16] is T98G. Briefly: Induction of necrosis in human T98G cells at 0.6 to 10 uM after 24 hrs by trypan blue assay. Type of assay: functional, cell-based. In a few lines: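 T98G cells exposed 24 h to the listed concentrations. Cell death was scored as percent of trypan blue-positive cells.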

Molecules are shown by their SMILES. Activity calls are given as the source filed them. The rule behind the calls is not given here.

Ubiquitin carboxyl-terminal hydrolase isozyme L1 (Homo sapiens), sequence (P09936 whole entry, looked up): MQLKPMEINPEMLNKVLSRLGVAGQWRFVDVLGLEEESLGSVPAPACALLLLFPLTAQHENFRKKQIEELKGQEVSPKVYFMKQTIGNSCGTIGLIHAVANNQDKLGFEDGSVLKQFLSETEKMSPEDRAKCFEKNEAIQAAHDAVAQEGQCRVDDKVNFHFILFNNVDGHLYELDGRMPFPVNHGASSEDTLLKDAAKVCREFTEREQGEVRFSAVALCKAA

As to `O=C1/C(=C/c2ccc([N+](=O)[O-])cc2)CS(=O)(=O)C/C1=C\c1ccc([N+](=O)[O-])cc1`, the inhibition entry in assay [1] was “Active”. In addition, the IC50 was 13.6 µM in [2], 33.2 µM in [5], 32.6 µM in assay [6] and 0.77 µM in assay [7]. For the same compound, the result with A549 [3], in the assay on U-87 MG [4] and in the assay on A549 [9] was Active. Moreover, the inhibition result in [8] is “inactive”. With `N#Cc1ccc(/C=C2\CS(=O)(=O)C/C(=C\c3ccc(C#N)cc3)C2=O)cc1`, the IC50 in assay [7] amounted to 1.35 µM.

The compound `O=C1/C(=C/c2ccc(F)cc2)CS(=O)(=O)C/C1=C\c1ccc(F)cc1` returned an IC50 in [7] of 2.21 µM. The same measure, in the same setting: next, `Cc1ccc(/C=C2\CS(=O)(=O)C/C(=C\c3ccc([N+](=O)[O-])cc3)C2=O)cc1`: 1.39 µM; `O=C1/C(=C/c2ccc(O)cc2)CS(=O)(=O)C/C1=C\c1ccc(O)cc1`: 6.73 µM. The compound `O=C1/C(=C/c2ccc(Oc3ccccc3)cc2)CS(=O)(=O)C/C1=C\c1ccc(Oc2ccccc2)cc1` gave an IC50 in [7] of 2.94 µM. In assay [7], `O=C1/C(=C/c2ccc([N+](=O)[O-])cc2)CCC/C1=C\c1ccc([N+](=O)[O-])cc1` came in with an IC50 of 27.5 µM. Regarding `O=C1/C(=C/c2ccc([N+](=O)[O-])cc2)CSC/C1=C\c1ccc([N+](=O)[O-])cc1`, it took 11.6 µM to reach half-maximal inhibition in [7] (IC50). Compound `COc1ccc(/C=C2\CS(=O)(=O)C/C(=C\c3ccc(OC)cc3)C2=O)cc1` showed an IC50 in [7] of 3.57 µM. For `O=C1/C(=C/c2ccc(O)cc2)CS(=O)(=O)C/C1=C\c1ccc([N+](=O)[O-])cc1`, the IC50 in assay [7] is 2.17 µM.

In turn, `O=C1/C(=C/c2ccccc2)CS(=O)(=O)C/C1=C\c1ccccc1` came in with an IC50 in assay [7] of 5.11 µM.

On to `O=C1/C(=C/c2ccc([N+](=O)[O-])cc2)COC/C1=C\c1ccc([N+](=O)[O-])cc1`, for which, in assay [7], the IC50 was found to be 50.1 µM. The same measure, in the same setting: next, `O=C1/C(=C/c2ccc([N+](=O)[O-])cc2)CC2(C/C1=C\c1ccc([N+](=O)[O-])cc1)OCCO2`: 15.3 µM; `COc1ccc(/C=C2\CS(=O)(=O)C/C(=C\c3ccc(OC)c([N+](=O)[O-])c3)C2=O)cc1[N+](=O)[O-]`: 1.14 µM. Take `CC(C)C[C@H](NC(=O)[C@H](Cc1ccccc1)NC(=O)c1cnccn1)B(O)O`: in assay [10], the inhibition entry is “inactive”. The outcome with A549 [11], with A549 [12] and with A549 [13] was Active.

As for `O=C1/C(=C/c2ccc([N+](=O)[O-])cc2)C[S+]([O-])C/C1=C\c1ccc([N+](=O)[O-])cc1` (stereo not drawn), the outcome in the assay on U-87 MG [4] was Active. In [7], the IC50 amounted to 1.79 µM. On to `COc1ccc(/C=C2\CS(=O)(=O)C/C(=C\c3ccc([N+](=O)[O-])cc3)C2=O)cc1`, for which the IC50 in [7] was found to be 2.09 µM. In turn, `O=C1/C(=C/c2cccc([N+](=O)[O-])c2)CS(=O)(=O)C/C1=C\c1cccc([N+](=O)[O-])c1` returned an IC50 in assay [7] of 0.76 µM. In turn, `CCOC(=O)C1C/C(=C\c2ccc([N+](=O)[O-])cc2)C(=O)/C(=C/c2ccc([N+](=O)[O-])cc2)C1` (stereo not drawn) had a concentration for half-maximal inhibition (IC50) in assay [7] of 2.47 µM. With `Cc1ccc(/C=C2\CS(=O)(=O)C/C(=C\c3ccc(C)cc3)C2=O)cc1`, the result in the assay with U-87 MG [4], in the assay with T98G [14], in the assay with U-87MG ATCC, in the assay with U-87 MG [15] and with T98G [16] was Active. Besides, in [7], the midpoint of inhibition, the IC50, lay at 4.74 µM. In assay [7], `O=C1/C(=C/c2ccc([N+](=O)[O-])cc2)CNC/C1=C\c1ccc([N+](=O)[O-])cc1` displayed an IC50 of 7.15 µM.

One may read the IC50 as the concentration needed to halve the response being measured.
